A selection: hits, their analogues and other compounds. The true share with any hit is near 3.1%.
KCNQ1 pot – potentiates or activates the human KCNQ1 potassium channel | P51787 | CHO-K1 KCNQ1, thallium flux FluxOR fluorescence; stronger effect = higher value | B-score at 10 µM | 310,000 tested, 0.35% active;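 active = fluorescence ratio B-score, a plate-corrected score, at least three library SD, with initial intensity B-score within 5 SD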
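Test system: CHO-K1 cells stably expressing KCNQ1 / Medium: assay buffer / Also added: depolarizing K+/Tl+ stimulus, K2SO4 and Tl2SO4 each 12.5 mM in 5x stock / Incubation: 90 min dye loading and 20 min compound exposure, both at room temperature / Signal: thallium influx via FluxOR fluorescence, kinetic imaging / Evaluation: B score of baseline-normalized fluorescence ratio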
hERG protect – shields human hERG channel from block by proarrhythmic agents | Q12809 | CHO-hERG, FluxOR thallium flux, dofetilide IC70 present | 310,000 tested, 0.51% active | AID 1511 | activation (rescue from dofetilide block), less the hit threshold, % at 10 µM;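 active = activation above the mean of controls blocked by dofetilide plus 5 SD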;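 also: thallium influx through hERG after potassium depolarization seen as dye fluorescence rise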
KCNK3 inh – human KCNK3 channel inhibition, primary screen. CHO-KCNK3 thallium flux, FluxOR fluorescence; stronger effect = lower value. B-score at 10 µM. 340,000 tested, 0.84% active;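 active = B-score under library mean minus 4 SD, starting fluorescence ratio at most library mean plus 5 SD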;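 also: more negative B-score means stronger inhibition of thallium flux through KCNK3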
Target sequence (O14649 whole entry, looked up): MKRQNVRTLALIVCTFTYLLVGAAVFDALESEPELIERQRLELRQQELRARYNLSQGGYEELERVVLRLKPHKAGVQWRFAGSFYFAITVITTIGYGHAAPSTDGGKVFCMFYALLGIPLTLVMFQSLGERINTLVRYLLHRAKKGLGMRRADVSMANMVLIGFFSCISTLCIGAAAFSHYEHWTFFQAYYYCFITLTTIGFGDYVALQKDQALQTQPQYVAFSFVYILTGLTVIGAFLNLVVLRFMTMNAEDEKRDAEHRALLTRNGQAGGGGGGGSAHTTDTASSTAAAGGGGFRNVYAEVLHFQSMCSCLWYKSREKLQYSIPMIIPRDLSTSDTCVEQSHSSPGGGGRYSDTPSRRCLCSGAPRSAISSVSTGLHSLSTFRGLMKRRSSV
KCNK9 inh – human KCNK9 channel inhibition; HEK293 KCNK9, FluxOR thallium flux fluorescence; stronger effect = lower value; B-score at 10 µM; 310,000 tested, 1.2% active; AID 488922; Q9NPC2;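 active = ratio B-score over 3 SD below the library mean, with starting fluorescence within 5 SD of its mean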;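 also: negative B-score means less thallium flux so channel inhibition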
KCNQ1 inh – inhibitors of human KCNQ1 potassium channel; P51787; CHO-K1 KCNQ1, FluxOR thallium flux fluorescence; stronger effect = higher value; B-score at 10 µM; 310,000 tested, 1.3% active; AID 2642;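 active = compounds whose thallium flux B-score, printed positive for inhibition, exceeds three library SD while starting fluorescence stays within three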;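 also: channel opened by potassium depolarization with thallium stimulus after 20 min compound exposure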
KCNK9 inh conf – human KCNK9 inhibitor confirmation; shares compounds with KCNK9 inh; HEK293 KCNK9 cells, FluxOR thallium flux fluorescence; inhibition, % at 10 µM; 4,900 tested, 43% active; AID 492992;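 active = thallium signal inhibited by more than 5 SD of the compound-free buffer control wells, on both duplicate plates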;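 also: 0% = assay buffer control wells without compound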
Kir21 sel – selectivity of KCNK9 modulators against mouse Kir2.1; inhibition, % at 10 µM; Kir2.1 cells, FluxOR thallium flux fluorescence; AID 492993; shares compounds with KCNK9 inh; 4,900 tested, 4% active;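 active = thallium signal drop more than 5 SD beyond the mean of the no-compound control wells, seen in both duplicate plates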;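 also: signal is fluorescence rise after thallium addition divided by baseline fluorescence; plate controls were assay buffer only for no effect and full block by chlorpromazine control for full effect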
HEK293 Tl ctr – second counter-screen for KCNK9 modulators: effect in non-induced cells; shares compounds with KCNK9 inh; non-induced KCNK9-HEK293, FluxOR thallium flux; inhibition, % at 10 µM; 4,900 tested, 40% active; AID 492997;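 active = thallium signal drop beyond 5 SD of the untreated control mean, on both duplicate plates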;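 also: plate controls were buffer only IC0 wells for no effect and SID17386958 at its maximal inhibitory level for full effect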
Starred values were filed as active, the others as inactive; i = inactive; · = no result shown.

SMILES	KCNQ1 pot	hERG protect	KCNK3 inh	KCNK9 inh	KCNQ1 inh	KCNK9 inh conf	Kir21 sel	HEK293 Tl ctr
Cc1cc(NC(=O)CSc2ccc(-c3ccc(Br)cc3)nn2)no1	i	-4.9	i	i	i	·	·	·
CCc1noc(C)c1C(=O)N(CC)c1nc2c(C)cccc2s1	i	-9.7	i	i	i	·	·	·
CC(C)(C)[C@@H]1COC(=O)[C@H](Cc2ccc(F)cc2)CC/C=C\C[C@@H](CC(=O)N(CCO)Cc2ccccc2)C(=O)N1	·	·	i	·	·	·	·	·
O=C(CCl)NC1CCCc2ccccc21 (centres undefined)	i	0.4	i	i	i	·	·	·
O=C(CSc1nc2nc(-c3cccs3)cc(C(F)(F)F)c2c(=O)[nH]1)Nc1c(F)c(F)c(F)c(F)c1F	i	-12.8	i	i	10*	i	i	i
COC(=O)c1[nH]c2cc(C)ccc2c1NC(=O)CN1CCN(C(=O)c2ccco2)CC1	i	-2.0	i	i	i	·	·	·
Cc1ccc(NC(=O)CN(C)C(=O)CSc2nc3ccccc3c(=O)n2Cc2ccco2)cc1	i	-9.4	i	i	i	·	·	·
CC1=CC(C)C2(COC(=O)Nc3ccccc3)COC(C)C1C2C (centres undefined)	i	-12.9	i	i	i	i	i	i
CCN(CC)S(=O)(=O)c1cnccc1N1CCN(c2cccc(Cl)c2)CC1	i	-0.9	i	-9.85*	i	35.5%*	i	27.0%*
CCOc1cc(N2CCOCC2)c(OCC)cc1NC(=O)COC(=O)/C=C/c1ccc(OC(F)F)cc1	i	-12.9	i	i	i	·	·	·
COc1ccc(S(=O)(=O)Nc2c(C)n(C)n(-c3ccccc3)c2=O)cc1C(=O)O	i	-1.9	i	i	i	·	·	·
CCOC(=O)c1c(C)[nH]c(N=Nc2ccccc2C)c1C	i	-7.3	i	-9.37*	i	51.5%*	i	i
Cc1cc(C)nc(/N=c2/ssnc2Cl)c1	i	-9.0	i	i	i	i	i	i
O=C1CC(N2CCC(c3nc4ccccc4o3)CC2)C(=O)N1c1cc(Cl)cc(Cl)c1 (centres undefined)	i	-5.8	i	-8.6*	8*	43.0%*	i	i
N#Cc1ccc(-c2cccnc2)nc1SCc1ccc(Cl)cc1Cl	i	-3.7	i	-13*	i	46.0%*	i	37.5%*
Cc1ccc(CO/N=C\Cc2snc(Sc3ncc(C(F)(F)F)cc3Cl)c2C#N)cc1	i	-12.1	i	i	i	i	i	i
Cc1nc(C(=O)Nc2cc(Cl)ccc2Cl)nn1-c1cc(OC(C)C)c(Cl)cc1Cl	i	-9.0	i	i	i	·	·	·
COc1ccc(NC2CCCN(C(=O)c3ccc(OC)o3)C2)cc1 (centres undefined)	i	-10.5	i	i	i	i	i	i
O=C(N/N=C\c1ccc(Cl)cc1)c1sccc1-n1cccc1	i	-12.5	i	i	i	·	·	·
O=S(=O)(NC1CCCCC1Oc1ccccc1)c1ccc(Cl)cc1 (centres undefined)	i	-8.6	i	i	i	·	·	·
CCCOc1ccc(Cc2c(O)nc(SC)[nH]c2=O)cc1	i	-6.8	i	i	i	·	·	·
CCN1CCN(CCCNC(=O)CCC(=O)N2CCOc3ccc(Cl)cc32)CC1	i	-7.4	i	i	i	·	·	·
COc1ccc(/C=N/NC(=O)c2nc(-c3ccccc3)cc(-c3ccccc3)n2)cc1OC	i	-16.2	i	-9.73*	i	31.0%*	i	i
CCN(CC)S(=O)(=O)c1cc(C(=O)Nc2cccnc2)ccc1Cl	i	-13.2	i	i	i	·	·	·
CCOc1ccccc1NC(=O)c1cccc(NC(=O)C2CCCC2)c1	i	-16.8	i	-12.6*	i	58.0%*	i	i
SMILES	KCNQ1 pot	hERG protect	KCNK3 inh	KCNK9 inh	KCNQ1 inh	KCNK9 inh conf	Kir21 sel	HEK293 Tl ctr
Cc1[nH]nc(-c2ccc(O)c(C)c2O)c1Oc1ccccc1	i	-17.0	i	-14.2*	i	33.5%*	i	i
CCOc1ccc(-c2cc3nc(C4CCN(C(=O)OC(C)(C)C)CC4)c(C(=O)O)cn3n2)cc1	i	-19.1	i	i	i	i	i	34.5%*
CCC1(CC)NC(=O)N(CC(=O)Nc2ccc(C)cc2C)C1=O	·	·	i	·	·	·	·	·
CCC(SC1=NCCS1)C(=O)Nc1nnc(-c2ccccc2OC)s1 (centres undefined)	i	-6.7	i	-10.2*	i	30.0%*	i	33.5%*
O=C(COC(=O)c1ccco1)Nc1nnc(-c2ccccc2)o1	i	-13.0	i	i	i	·	·	·
Nc1nc(SCCO)[nH]c(=O)c1NC(=O)c1ccc(Br)o1	i	-7.7	i	i	i	·	·	·
N#Cc1ccc(OCC(=O)N/N=C/C2CC=CCC2)cc1 (centres undefined)	i	-24.1	i	i	i	·	·	·
CCOC(=O)[C@@H]1CSCCS(=O)(=O)N1Cc1ccccc1Br	·	·	i	·	·	·	·	·
COc1cccc(CN(C(=O)c2cccs2)C2CCS(=O)(=O)C2)c1 (centres undefined)	i	-6.1	i	i	i	·	·	·
COC(=O)COc1ccc2c(c1)O/C(=C\c1ccco1)C2=O	i	-6.8	i	i	i	·	·	·
COC(=O)C(Cc1ccc(OC(=O)c2ccc(C(F)(F)F)cc2)cc1)N1Cc2ccccc2C1=O (centres undefined)	i	-10.1	i	i	6*	i	i	i
O=c1[nH]c2cccc(F)c2n2cccc12	i	-4.5	i	i	i	·	·	·
Cn1c(-c2ccc3c(c2)OCO3)cc(=O)c2ccccc21	i	-6.5	i	i	i	·	·	·
O=C(NNc1nc(-c2ccc(Br)cc2)cs1)c1ccco1	i	-5.5	i	i	i	·	·	·
Cc1cccc(-c2noc(CN(C(=O)c3ccc4c(c3)OCO4)C(C)C)n2)c1	i	-6.4	i	i	i	·	·	·
CCc1nnc(NC(=O)CSc2nnc(-c3ccccc3OC)n2-c2ccccc2)s1	i	-16.0	i	-16.6*	i	68.5%*	i	32.5%*

Assay outcomes: PubChem BioAssay, Johns Hopkins Ion Channel Center
